Consider 6 compounds from ChEMBL document CHEMBL4138196, “Discovery and structure-activity relationship of novel 4-hydroxy-thiazolidine-2-thione derivatives as tumor cell specific pyruvate kinase M2 activators” (Eur J Med Chem, 2018).

The term AC50 denotes the concentration at which the activity in the assay is half-maximal. Read a high AC50 as activity only at high concentration. For orientation: IC50 means the concentration at which inhibition is half-maximal.

Assay [1] has as its target Pyruvate kinase PKM (Homo sapiens, UniProt P14618). Briefly: Activation of N-terminal His -tagged human PKM2 expressed in Escherichia coli BL21 using PEP as substrate measured at 30 secs intervals for between 3 and 6 mins by fluorescent pyruvate kinase-lactate dehydrogenase coupled assay.
Assay [2] deals with NCI-H1299. Briefly: Antiproliferative activity against human H1299 cells after 48 hrs by MTS assay. In kind it is functional, cell-based. The note with it: NCI-H1299, 48 h. In a few lines: (§1)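 Cells grown in RPMI 1640 with 9% FBS at 37°C, 5% CO2. 3000-10000 cells/well were left to attach 12 h, then given compound at five concentrations, or DMSO as vehicle control, for 48 h. MTS was added for 3 h at 37°C and absorbance read at 490 nm. IC50 (50% growth inhibition) was taken from triplicate dose-response curves.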
(In general: Tetrazolium assays rely on reduction of a dye to a coloured formazan, in cell work by metabolically active cells.)

For assay [3], the system named is HCT-116. Briefly: Antiproliferative activity against human HCT116 cells after 48 hrs by MTS assay. In kind it is functional, cell-based. The note with it: HCT-116, 48 h. A digest of the protocol: as §1
Assay [4] deals with HeLa. Briefly: Antiproliferative activity against human HeLa cells after 48 hrs by MTS assay. The format is functional, cell-based. In a few lines: as §1
The test system of assay [5] is PC-3. Briefly: Antiproliferative activity against human PC3 cells after 48 hrs by MTS assay. The format is functional, cell-based. The note with it: PC-3, 48 h. A digest of the protocol: as §1
Assay [6] in a line: Antiproliferative activity against HELF after 48 hrs by MTS assay. The arrangement: species or system Homo sapiens. A digest of the protocol:
as §1

The subject of assay [7] is HCT-116. Briefly: Cell cycle arrest in human HCT116 cells assessed as accumulation at G1 phase at 1.25 uM after 8 to 12 hrs by propidium iodide staining-based flow cytometric method (reference value: 40%). In kind it is functional. In a few lines: (§2)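 HCT116 cells were exposed to DMSO or compound at 1.25, 2.5 or 5 μM; exposure is given as 8 h in the text and 12 h in the methods. Cells were harvested, washed twice in PBS and fixed in ice-cold ethanol at -4°C overnight. They were stained with propidium iodide (50 μg/mL) containing 0.1% RNase for 15 min in the dark at room temperature. Phase distribution was read by flow cytometry.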
A general note: A flow cytometer gives signals particle by particle.

For assay [8], the system named is HCT-116. Briefly: Cell cycle arrest in human HCT116 cells assessed as accumulation at S phase at 1.25 uM after 8 to 12 hrs by propidium iodide staining-based flow cytometric method (reference value: 43.38%). In kind it is functional. In a few lines: as §2
The test system of assay [9] is HCT-116. Briefly: Cell cycle arrest in human HCT116 cells assessed as accumulation at G2/M phase at 1.25 uM after 8 to 12 hrs by propidium iodide staining-based flow cytometric method (reference value: 21.28%). In kind it is functional. In a few lines:
as §2

Assay [10] deals with HCT-116. Briefly: Cell cycle arrest in human HCT116 cells assessed as accumulation at G1 phase at 2.5 uM after 8 to 12 hrs by propidium iodide staining-based flow cytometric method (reference value: 40%). In kind it is functional. A digest of the protocol: as §2
The subject of assay [11] is HCT-116. Briefly: Cell cycle arrest in human HCT116 cells assessed as accumulation at S phase at 2.5 uM after 8 to 12 hrs by propidium iodide staining-based flow cytometric method (reference value: 43.38%). The format is functional. In a few lines:
as §2

Assay [12] has as its system HCT-116. Briefly: Cell cycle arrest in human HCT116 cells assessed as accumulation at G2/M phase at 2.5 uM after 8 to 12 hrs by propidium iodide staining-based flow cytometric method (reference value: 21.28%). The format is functional. A digest of the protocol:
as §2

The subject of assay [13] is HCT-116. Briefly: Cell cycle arrest in human HCT116 cells assessed as accumulation at G1 phase at 5 uM after 8 to 12 hrs by propidium iodide staining-based flow cytometric method (reference value: 40%). In kind it is functional. A digest of the protocol:
as §2

Assay [14] deals with HCT-116. Briefly: Cell cycle arrest in human HCT116 cells assessed as accumulation at S phase at 5 uM after 8 to 12 hrs by propidium iodide staining-based flow cytometric method (reference value: 43.38%). In kind it is functional. A digest of the protocol:
as §2

Assay [15] has as its system HCT-116. Briefly: Cell cycle arrest in human HCT116 cells assessed as accumulation at G2/M phase at 5 uM after 8 to 12 hrs by propidium iodide staining-based flow cytometric method (reference value: 21.28%). In kind it is functional. A digest of the protocol:
as §2

The subject of assay [16] is HCT-116. Briefly: Cell cycle arrest in human HCT116 cells assessed as accumulation at G2/M phase after 8 to 12 hrs by propidium iodide staining-based flow cytometric method. The format is functional. In a few lines: as §2

Pyruvate kinase PKM, sequence (P14618 whole entry): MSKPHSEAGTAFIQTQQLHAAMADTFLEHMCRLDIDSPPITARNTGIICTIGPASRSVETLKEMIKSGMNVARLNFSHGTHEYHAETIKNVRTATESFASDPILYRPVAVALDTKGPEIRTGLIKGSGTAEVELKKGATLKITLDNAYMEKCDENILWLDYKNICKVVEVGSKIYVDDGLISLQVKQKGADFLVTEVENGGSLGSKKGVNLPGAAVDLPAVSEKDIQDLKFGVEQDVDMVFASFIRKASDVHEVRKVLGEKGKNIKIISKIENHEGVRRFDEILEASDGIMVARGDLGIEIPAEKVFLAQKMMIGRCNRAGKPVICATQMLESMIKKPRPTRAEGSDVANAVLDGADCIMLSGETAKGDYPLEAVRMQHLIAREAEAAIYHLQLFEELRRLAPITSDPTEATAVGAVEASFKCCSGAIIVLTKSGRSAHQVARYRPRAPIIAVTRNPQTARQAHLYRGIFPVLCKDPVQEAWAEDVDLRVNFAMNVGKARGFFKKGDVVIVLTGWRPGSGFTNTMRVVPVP

In assay [1], `COc1ccc(S(=O)(=O)Nc2ccc(C3(O)CSC(=S)N3Cc3cccnc3)cc2)cc1` (stereo unspecified) had an AC50 of 4.69 µM. Further, the IC50 in assay [2] is 960 nM; in [3] it was 1750 nM; in assay [4], 480 nM; in assay [5] it was 1070 nM; in [6], 8.63 µM.
Compound `COc1cccc(S(=O)(=O)Nc2ccc(C3(O)CSC(=S)N3Cc3cccnc3)cc2)c1` (stereo unspecified) came in with an AC50 in assay [1] of 5.95 µM. For the same compound, the IC50 in assay [2] is 930 nM; in [3], 2620 nM; in [4] it was 590 nM; in [5], 930 nM; in assay [6] it was 6.9 µM.
The compound `O=S(=O)(Nc1ccc(C2(O)CSC(=S)N2Cc2cccnc2)cc1)c1ccc2c(c1)OCCO2` (stereo unspecified) displayed an AC50 in [1] of 3.14 µM. The IC50 in [2] was found to be 690 nM; in assay [3], 810 nM; in assay [4] it was 460 nM; in assay [5], 660 nM; in [6], 11.8 µM. Moreover, the Activity in [7] came to 20.37%; in assay [8], 30.52%; in [9], 48.86%; in assay [10] it was 17.35%; in assay [11], 23.99%; in assay [12] it was 56.76%. In addition, the Activity in assay [13] is 11.58%; in [14], 27.65%; in assay [15], 63.21%; in [16] it was “Dose-dependent effect”.
In the case of `O=S(=O)(Nc1ccc(C2(O)CSC(=S)N2Cc2ccncc2)cc1)c1ccc2c(c1)OCCO2` (stereo unspecified), the AC50 in [1] was more than 20 µM. The IC50 in assay [2] stood at 750 nM; in assay [3] it was 660 nM; in [4], 470 nM; in [5], 700 nM; in assay [6] it was 8.31 µM.
In assay [1], `O=S(=O)(Nc1ccc(C2(O)CSC(=S)N2Cc2cccnc2)cc1)c1ccc2ccccc2c1` (stereo unspecified) showed an AC50 of more than 20 µM. For the same compound, the IC50 in assay [2] was 810 nM; in assay [3] it was 1650 nM; in assay [4], 460 nM; in assay [5], 1520 nM; in assay [6], 8.05 µM.
As to `Cc1ccncc1CN1C(=S)SCC1(O)c1ccc(NS(=O)(=O)c2ccc3c(c2)OCCO3)cc1` (stereo unspecified), the AC50 in assay [1] was more than 20 µM. For the same compound, the IC50 was determined as 510 nM in [2]; 410 nM in [3]; 340 nM in [4]; 1530 nM in assay [5]; 7.21 µM in assay [6].
